Compound activity from PubChem BioAssay.
Shown are actives, neighbours in structure and some others; about 1.7% of the full set was active somewhere.
LMPTP inh – LMPTP (human) inhibition; recombinant LMPTP-A, OMFP fluorogenic substrate, fluorescence intensity; inhibition, % at 20 µM; AID 651560; P24666; 0.22% of 360,000 active;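 active = compounds that cut the enzyme signal by at least half of the control window in the single-dose screen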;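 note: plate controls were DMSO wells with enzyme plus substrate for no effect and substrate without enzyme for full effect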
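Assay system: LMPTP-A phosphatase enzyme | Input: 0.625 nM enzyme | Also added: Fluorogenic phosphatase substrate OMFP at 400 µM final | Compound dosing: One test concentration per compound, 20 µM, with 3% DMSO overall | Schedule: 50 min enzyme reaction at room temperature, protected from light | Signal: Fluorescence intensity | Benchmarks: no-enzyme and uninhibited controls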
Pemphigus Ab inh – inhibitors of pemphigus antibody binding to human desmoglein-3. DSG3-coupled beads, scFv-anti-DSG3-GFP binding, flow cytometry; stronger effect = lower value. P32926. AID 588358. binding (percent of control), % at 10 µM. 0.48% of 310,000 active;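 active = binding more than 3 SD below its plate's average and above zero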;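 note: hits lower antibody fragment binding to DSG3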
SUMO1 PPI mod – SUMO1-SIM interaction modulation | P63165 | SUMO1 binding to a labelled peptide, TR-FRET, 1 h | inhibition, % at 20 µM | 0.33% of 360,000 active; in the data active = inhibition above about 37%
Target sequence (P63165 whole entry, looked up): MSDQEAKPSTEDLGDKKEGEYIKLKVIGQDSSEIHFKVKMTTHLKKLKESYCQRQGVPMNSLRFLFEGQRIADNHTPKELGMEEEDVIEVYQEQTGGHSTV
STEP block – STEP (human) phosphatase inhibition; inhibition, % at 20 µM; recombinant STEP, OMFP fluorogenic substrate, fluorescence; P54829; 0.25% of 360,000 active;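 active = inhibition at 20 µM, scaled per plate between control wells, above about 37%, limit read from the data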;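 note: 0% = DMSO with enzyme and substrate and 100% = substrate only without enzyme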
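material = STEP tyrosine phosphatase | reagent = fluorogenic phosphatase substrate OMFP at 25 µM final | doses = single compound dose of 20 µM, 1% DMSO final | schedule = 20 min reaction, room temperature, in the dark | measured by = fluorescence, 480/540 nm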
Scp-1 inhibitor – Scp-1 (human) phosphatase inhibition; Recombinant Scp1, phosphopeptide, malachite green phosphate absorbance; 0.88% of 340,000 active; Q9GZU7; inhibition, % at 20 µM;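 active = inhibition above about 50% at 20 µM, limit read from the data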;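 note: plate controls were DMSO wells with enzyme for no effect and wells lacking enzyme for full effect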
Target sequence (Q9GZU7 76-261 limits assumed): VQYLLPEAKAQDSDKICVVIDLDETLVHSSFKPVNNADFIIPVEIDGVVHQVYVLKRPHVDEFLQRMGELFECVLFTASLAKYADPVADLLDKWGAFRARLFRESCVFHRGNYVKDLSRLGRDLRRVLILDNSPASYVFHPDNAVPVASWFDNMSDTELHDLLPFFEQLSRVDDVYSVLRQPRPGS
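System: truncated SCP-1 phosphatase (76-261aa); medium: Tris acetate buffer pH 5.5 with MgCl2 and Tween-20; incubation: 45 min room-temperature reaction, 5 min colour, 30 min stabiliser; compound: single 20 µM dose, 1% DMSO; reagent: Phosphorylated 17-residue peptide substrate; read-out: % inhibition at 20 µM; technique: colorimetric free-phosphate detection, absorbance 630 nm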
* marks the source's active call; other numbers are inactive results; / = no result given.

SMILES	LMPTP inh	Pemphigus Ab inh	SUMO1 PPI mod	STEP block	Scp-1 inhibitor
COc1cc(NC(=O)COc2ccccc2Cl)ccc1NC(=O)c1cccs1	1	6.8*	5	-2	2
O=[N+]([O-])c1ccccc1C(=Nc1ccccc1)c1c(O)cc(O)cc1O	2	106	-16	-2	/
COc1ccc(S(=O)(=O)N2CCN(C(=O)C3CC3)CC2)cc1Br	-1	/	-2	0	-2
Cn1cc(CNCc2ccccc2OCC(O)CN2CCc3ccccc3C2)cn1 (stereo not given)	7	111	0	2	0
O=C1C(=C(I)I)c2ccccc2-c2ccccc21	37	/	36*	11	44
O=C(CN1C(=O)NC2(CCCC2)C1=O)OCCOc1ccc(Br)cc1	0	102	2	3	-7
O=C(CCC(=O)N1CCN(c2ccccc2F)CC1)N1CCN(c2ccccc2)CC1	-2	77*	4	-1	-11
Cc1ccc(-c2nc(NCc3cccnc3)c3ccccc3n2)cc1	63*	118	8	-4	-30
COCCCn1c(=O)c2sccc2n(Cc2ccccc2)c1=O	1	93	2	0	0
O=C(NCc1ccccc1Cl)c1cc([N+](=O)[O-])ccc1Cl	-1	72*	-23	-1	-1
CCOCCCNC(=S)N(CCO)Cc1cc2cc3c(cc2[nH]c1=O)OCCO3	-1	110	9	15	1
CCSc1nnc(NC(=O)[C@@H](NC(=O)c2ccccc2)C(C)C)s1	-2	108	3	3	-8
CCCn1c(N2CCN(S(=O)(=O)Cc3ccccc3)CC2)nc2ccccc21	1	56*	-5	3	-2
Cc1ccc(NC(=O)C2CCN(C(=O)c3cccs3)CC2)c(C)c1	-3	131	3	-2	99*
Cc1ccc(-c2[nH]c3cc(C(=O)NCCCn4ccnc4)ccc3c(=O)c2O)cc1	51*	/	-47	5	-14
O=C(Nc1cccc(NC(=O)c2cccc([N+](=O)[O-])c2)n1)c1cccc([N+](=O)[O-])c1	8	112	-1	-2	-2
COc1ccc(-c2nc(CN(CC3CCC(=O)N3)C(C)C)c(C)o2)c(C)c1C (stereo not given)	0	100	5	-2	-9
COCCCNC1=C(C#N)C(=O)NC(c2cccs2)S1 (stereo not given)	-2	108	2	4	/
O=[N+]([O-])c1ccc(-c2cn(-c3ccc(Cl)cc3)cn2)cc1	15	/	75*	25	/
CSCCC(NC(=O)C12CC3CC(CC(C3)C1)C2)C(=O)OCC(=O)c1ccc(C)cc1 (stereo not given)	-1	53*	19	-1	5
Cc1ccc2nc(-c3cc(-c4ccccc4)no3)cn2c1	6	/	62*	2	0
CCn1c(C(C#N)/C(=N\S(=O)(=O)c2cccs2)c2ccccc2)nc2ccccc21 (stereo not given)	1	74*	3	0	1
Cc1ccc(NC(=O)CN2C(=O)S/C(=C\c3ccc(C(=O)O)cc3)C2=O)cc1	0	111	-22	1	26
CC(C)OC(=O)c1ccc(NC(=O)Cn2c(-c3nonc3N)nc3ccccc32)cc1	3	/	43*	6	-5
Clc1ccc2nc(CSc3nnc(-c4c[nH]c5ccccc45)o3)cn2c1	1	42*	7	0	-1
SMILES	LMPTP inh	Pemphigus Ab inh	SUMO1 PPI mod	STEP block	Scp-1 inhibitor
CCOC(=O)CCc1c(C)nc(-n2[nH]c(C)c(CCO)c2=O)[nH]c1=O	-2	98	1	0	-9
O=C(O)c1sc(C(=O)O)c(-c2ccccc2)c1-c1ccccc1	-3	100	7	-4	/
COc1cc(C(=O)NCC(=O)Nc2c(C)cccc2C)ccc1OCC(=O)N1CCOCC1	0	87	-2	0	7
CCC(c1nnnn1-c1ccc2c(c1)OCCO2)N1CCN(c2ccc(C(F)(F)F)cc2[N+](=O)[O-])CC1 (stereo not given)	2	/	-5	/	/
Cn1cccc1Cc1nnc(SCC(=O)NC2CCCCC2)n1CCc1ccccc1	0	113	2	-1	-1
CNc1nc(-c2ccc(S(=O)(=O)N3CCCCC3)cc2)cs1	0	82*	-22	-1	-2
